Data on one molecule can be found in ChEMBL document CHEMBL4196021, “Targeting G-quadruplex DNA structures in the telomere and oncogene promoter regions by benzimidazole‒carbazole ligands” (Eur J Med Chem, 2018).

Structures are written as SMILES. The source made the active and inactive calls. The calls are words filed in the database; no cut-off is given here.

Test [1] relates to Quadruplex DNA. The test can be described thus: Binding affinity to human c-Myc G-quadruplex DNA at 0.6 uM after 5 mins in presence of KCl by fluorescence spectroscopic method. The format is nucleic-acid assay. The essentials:
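Fluorescence titration at 25 °C with 0.6 µM ligand in 10 mM Tris-HCl pH 7.4, 100 mM KCl, 0.1 mM EDTA. Preformed G4 DNA was added stepwise, with 5 min incubation before each spectrum. Excitation 330 nm; emission 350–550 nm, slit 5 nm.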

In test [2] the target is Quadruplex DNA. The test can be described thus: Displacement of thiazole orange from human c-Myc G-quadruplex DNA after 5 mins in presence of KCl by fluorescence assay. Type of test: nucleic-acid assay. The essentials:
(§1)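 Thiazole orange displacement from a G4 DNA–TO complex (1 µM TO + 0.5 µM G4 DNA) in 10 mM Tris-HCl pH 7.4, 100 mM KCl, 0.1 mM EDTA. Ligand was added in increasing steps, with 5 min incubation each. Fluorescence read at ex 501/em 531 nm; % displacement = 100 − (Ft/F0 × 100). DC50 is the ligand concentration giving 50% displacement, read from plots; average of two independent experiments.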

Test [3] concerns the target Quadruplex DNA. The test can be described thus: Displacement of thiazole orange from human Bcl2 G-quadruplex DNA after 5 mins in presence of KCl by fluorescence assay. Type of test: nucleic-acid assay. In outline:
as §1

The target of test [4] is Quadruplex DNA. The test can be described thus: Displacement of thiazole orange from human c-Kit2 G-quadruplex DNA after 5 mins in presence of KCl by fluorescence assay. Type of test: nucleic-acid assay. The essentials: as §1
In test [5] the target is Quadruplex DNA. The test can be described thus: Displacement of thiazole orange from human VEGF G-quadruplex DNA after 5 mins in presence of KCl by fluorescence assay. The format is nucleic-acid assay. In outline: as §1
For test [6], the system named is Quadruplex DNA. The test can be described thus: Binding affinity to human c-Kit1 G-quadruplex DNA assessed as change in melting temperature in presence of KCl by CD spectroscopic method. Type of test: nucleic-acid assay. In outline: (§2)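 CD melting of 5 µM G4 DNA in 10 mM Tris-HCl pH 7.4, 25 mM KCl, 0.1 mM EDTA. Ligand was present during folding (heating, slow cooling). Spectra 200–400 nm over 20–96 °C in 2 °C steps, buffer blank subtracted. Tm was taken from normalized ellipticity at the positive maximum (262 nm for promoter G4s). ΔTm = ligand-bound minus DNA alone; average of two independent experiments.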

Test [7] concerns Quadruplex DNA. The test can be described thus: Binding affinity to human c-Kit2 G-quadruplex DNA assessed as change in melting temperature in presence of KCl by CD spectroscopic method. Type of test: nucleic-acid assay. The essentials:
as §2

Test [8] addresses Telomerase reverse transcriptase (Homo sapiens, UniProt O14746). The test can be described thus: Inhibition of telomerase (unknown origin) by TRAP-LIG assay. In outline: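 Telomerase activity measured by modified TRAP-LIG assay across ligand concentrations of 0.01 to 2 µM (11 levels). Positive and negative controls included. Inhibition was judged from the intensity and number of telomeric ladder bands.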

Test [9] deals with Quadruplex DNA. The test can be described thus: Stabilization of c-Myc G-quadruplex DNA in human HeLa cells assessed as decrease in c-Myc mRNA level after 24 hrs by RT-PCR method. The format is cell-based. The essentials:
(§3)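 HeLa cells exposed to increasing ligand concentrations (5 and 10 µM named) for 24 h, with DMSO-treated cells as control. Total RNA was extracted with TRI reagent and DNase I-treated. c-MYC and VEGF transcripts were quantified by qRT-PCR, normalized to GAPDH, and expressed as relative fold change.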

The subject of test [10] is Quadruplex DNA. The test can be described thus: Stabilization of VEGF G-quadruplex DNA in human HeLa cells assessed as decrease in VEGF mRNA level after 24 hrs by RT-PCR method. The format is cell-based. The essentials: as §3
The test system of test [11] is Quadruplex DNA. The test can be described thus: Stabilization of VEGF G-quadruplex DNA in human HeLa cells assessed as decrease in VEGF mRNA level at 5 uM after 24 hrs by RT-PCR method relative to control. Type of test: cell-based. On the set-up: scale not given: the % may be the effect or the level left. In outline: as §3
The subject of test [12] is HeLa. The test can be described thus: Cytotoxicity against human HeLa cells assessed as reduction in cell viability after 72 hrs by MTT assay. Type of test: functional, cell-based. The essentials: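 HeLa and MCF7 cells in log phase were seeded for 24 h, then exposed to a range of ligand concentrations for 72 h. MTT (5 mg/ml stock) was added for 4 h, formazan dissolved in DMSO, and absorbance read at 570 nm. Three independent experiments in triplicate, mean ± SD.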

Chain of Telomerase reverse transcriptase (O14746 whole entry): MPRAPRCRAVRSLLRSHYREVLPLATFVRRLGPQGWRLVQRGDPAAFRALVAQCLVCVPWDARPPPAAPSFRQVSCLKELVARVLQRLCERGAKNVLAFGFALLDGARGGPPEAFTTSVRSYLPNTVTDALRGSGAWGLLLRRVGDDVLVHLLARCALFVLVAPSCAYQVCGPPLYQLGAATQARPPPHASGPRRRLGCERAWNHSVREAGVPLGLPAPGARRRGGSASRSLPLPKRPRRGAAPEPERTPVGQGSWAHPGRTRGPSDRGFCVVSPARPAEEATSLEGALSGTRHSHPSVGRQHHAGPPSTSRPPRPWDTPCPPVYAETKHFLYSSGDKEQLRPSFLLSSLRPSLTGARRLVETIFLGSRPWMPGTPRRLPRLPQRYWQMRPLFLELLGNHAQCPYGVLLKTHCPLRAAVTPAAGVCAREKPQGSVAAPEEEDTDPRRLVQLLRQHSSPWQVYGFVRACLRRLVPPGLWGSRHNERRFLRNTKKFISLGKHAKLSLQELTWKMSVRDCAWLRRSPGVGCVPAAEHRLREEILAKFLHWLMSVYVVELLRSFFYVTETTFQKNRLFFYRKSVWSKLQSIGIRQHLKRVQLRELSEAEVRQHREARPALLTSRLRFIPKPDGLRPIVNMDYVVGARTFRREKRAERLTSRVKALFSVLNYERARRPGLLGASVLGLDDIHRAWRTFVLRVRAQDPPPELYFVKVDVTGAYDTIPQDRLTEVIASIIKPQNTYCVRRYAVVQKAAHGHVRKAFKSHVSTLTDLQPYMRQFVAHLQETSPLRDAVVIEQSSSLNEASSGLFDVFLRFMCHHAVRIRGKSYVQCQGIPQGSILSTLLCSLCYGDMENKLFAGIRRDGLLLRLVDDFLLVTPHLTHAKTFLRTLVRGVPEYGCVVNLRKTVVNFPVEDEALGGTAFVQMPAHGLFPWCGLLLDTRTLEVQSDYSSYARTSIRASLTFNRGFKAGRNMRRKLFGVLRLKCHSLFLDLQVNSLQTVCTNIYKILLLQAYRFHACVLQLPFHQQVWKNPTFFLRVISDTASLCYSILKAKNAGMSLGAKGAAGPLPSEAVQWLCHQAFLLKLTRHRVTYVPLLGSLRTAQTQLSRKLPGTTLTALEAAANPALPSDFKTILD

Consider `CN(C)CCCCn1c2ccc(-c3nc4ccc(N5CCN(CCO)CC5)cc4[nH]3)cc2c2cc(-c3nc4ccc(N5CCN(CCO)CC5)cc4[nH]3)ccc21`, for which the outcome in test [1] was Active. The DC50 in test [2] turned out to be 830 nM; in test [3] it was 1390 nM; in [4], 650 nM; in test [5], 780 nM. The results for the ΔTm in [6] and in test [7] were 24.7 °C and 23.3 °C, respectively. For the same molecule, the results for the half-inhibitory concentration (IC50) in [8] and in [12] were 300 nM and 8290 nM, respectively. Moreover, the inhibition result in test [8] was “Dose-dependent effect”. The Activity result in [9] is “Dose-dependent effect”; in [10], “Dose-dependent effect”; in [11], 44%; in [12], “Dose-dependent effect”.

As usually defined, the ΔTm is the shift of the melting midpoint relative to a reference. By IC50 is commonly meant the point on the concentration scale where inhibition reaches its midpoint.
